Source: PubChem
DDE Tn7 FP inh: disrupts Tn7 cyclic peptide binding to fibrin D-Dimer-E complex | inhibition, % at 8.3 µM | actives 0.13% (n = 370,000) | AID 720508 | P02675 | FP displacement of FITC-Tn7 peptide from fibrin DD(E); 0% = median of compound wells per plate;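 active = inhibition above the mean of compounds falling within the control limits plus 3 SD of them, cut at about 14% in these data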;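 also: 0% = plate median of compound wells and 100% = 10 µM Aha-Tn7 peptide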
Target sequence (P02675 whole entry, looked up): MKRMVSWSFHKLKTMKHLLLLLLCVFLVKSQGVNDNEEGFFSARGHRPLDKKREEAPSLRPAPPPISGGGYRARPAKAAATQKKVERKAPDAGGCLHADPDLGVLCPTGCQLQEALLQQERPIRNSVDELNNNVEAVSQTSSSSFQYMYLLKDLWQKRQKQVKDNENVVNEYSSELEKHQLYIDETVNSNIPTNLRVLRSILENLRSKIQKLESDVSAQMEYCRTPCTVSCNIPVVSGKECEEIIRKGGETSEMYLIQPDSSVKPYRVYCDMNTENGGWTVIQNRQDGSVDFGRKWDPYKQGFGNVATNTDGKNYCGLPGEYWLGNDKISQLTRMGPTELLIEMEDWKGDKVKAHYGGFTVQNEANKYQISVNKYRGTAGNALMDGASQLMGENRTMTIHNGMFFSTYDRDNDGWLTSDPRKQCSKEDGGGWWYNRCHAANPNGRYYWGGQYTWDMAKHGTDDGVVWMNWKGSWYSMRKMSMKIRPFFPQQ
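assay system = human clot-derived fibrin DD(E) complex | quantity = Fibrin-DD(E) at 2 µM final | timing = 10 min preincubation, 3 h with tracer, room temperature | signal = fluorescence polarization | measure = percent inhibition | benchmarks = high control wells with 10 µM unlabelled Aha-Tn7 peptide (full inhibition) | replicates = singlicate testing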
DAGLB inhibitor: blocks human DAGLB lipase activity. HEK293T DAGLB membrane lysate, EnzChek fluorogenic substrate. AID 504411. inhibition, % at 5.17 µM. actives 0.059% (n = 340,000). Q8NCG7; in the data active = inhibition above about 34%;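 also: 0% = enzyme with vehicle and 100% = wells lacking enzyme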
PolyA inh: yeast polyadenylation inhibition. S. cerevisiae SKY197-pL101 polyadenylation reporter, beta-gal luminescence; efflux-impaired pdr1/pdr3 knockout yeast; score 100 = 6 SD above DMSO. activity score, % at 12 µM. actives 0.02% (n = 300,000). AID 1875;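 active = lowest replicate activity score at least 50, where 100 means six control SD above control mean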;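 also: yeast exposed to compound for 9 h at 30 °C; higher score means more reporter readthrough which indicates perturbed polyadenylation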
Tn6 DDE FP: inhibitors of Tn6 peptide binding to human fibrin DD(E); P02675; AID 720509; Fibrin DD(E) TRITC-Tn6 fluorescence polarization displacement; inhibition, % at 8.3 µM; actives 0.21% (n = 370,000);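 active = inhibition above a per-campaign cutoff: mean of compounds within control limits plus 3 SD, cut at about 15% in these data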;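 also: 0% = median of all compound wells on the plate and 100% = blocking peptide control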
MT1-MMP act inh: blocks activation of human MT1-MMP | actives 0.061% (n = 360,000) | P50281 | HT1080 RFP-PRO-GFP cells, GFP/RFP ratio fluorescence, overnight; percent of plate control window, DMSO zero | GFP/RFP ratio change, % at 20 µM | AID 651647;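 active = GFP/RFP ratio change of at least 30% with cell ATP level not reduced by more than half and red fluorescence within 50% of control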
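Assay system: HT1080 RFP-PRO-GFP cells. Benchmarks: DMSO vehicle wells and RFP-L50D-GFP reporter cell wells. Times: overnight cell settling, then overnight compound exposure, 37 °C, 5% CO2. Compound: 20 µM single dose, 1% DMSO. Read-out basis: GFP/RFP fluorescence ratio.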
SKN-1 inh: inhibitors of C. elegans SKN-1; C. elegans VP596 Pgst-4::GFP/RFP ratio, acrylamide-induced, 24 h; inhibition, % at 21.8 µM; actives 0.49% (n = 360,000);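 active = interference check ratio from 0.5 to 1.5 plus GFP to RFP signal ratio inhibition reaching or exceeding a fixed threshold, cut at about 30% in these data, passing the limit was not always enough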
Tn7 DDE conf: confirmation of inhibitors of Tn7 binding to human fibrin DD(E); actives 5% (n = 460); shares compounds with DDE Tn7 FP inh; inhibition, % at 8.3 µM; FP displacement of TRITC-Tn7 peptide from DD(E); 0% set at plate's compound-well median;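 active = inhibition above the campaign cutoff, the mean of compounds within control limits plus 3 SD, cut at about 14% in these data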;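 also: 100% = median FP of high control wells holding Aha-Tn7 inhibitor peptide; displacers lower polarization since freed probe rises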
Tn7 DDE ctr: counter-screen for inhibitors of Tn7 peptide binding to fibrin DD(E). shares compounds with DDE Tn7 FP inh. TRITC-Tn7 probe displacement, fluorescence polarization. inhibition, % at 8.3 µM. actives 3% (n = 460). AID 720633;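 active = inhibition above the cutoff, the mean of compounds lying between the control bounds plus 3 SD of those compounds, cut at about 17% in these data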;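 also: 0% = median of compound sample wells and 100% = excess unlabeled Aha-Tn7 peptide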
* = called active by the depositor; . = no result given. Hits are enriched below; roughly 0.9% of the tested compounds scored in any of these assays.

SMILES | DDE Tn7 FP inh | DAGLB inhibitor | PolyA inh | Tn6 DDE FP | MT1-MMP act inh | SKN-1 inh | Tn7 DDE conf | Tn7 DDE ctr
O=C(Nc1ccc2c(c1)OCO2)N1CCC(c2nc3ccc(Cl)cc3[nH]2)CC1 | -4.4 | . | . | -5.2 | . | . | . | .
CCOC(=O)[C@]12CCCCC/C=C\1N(CCc1ccc(Cl)cc1)C(=O)[C@H]2CC(=O)NCC1CCCCC1 | -8.3 | . | . | -0.8 | . | . | . | .
CC(=O)Nc1ccc(NC(=O)[C@@H](NC(=O)c2ccccc2F)C(C)C)cc1 | 15.1* | -0.3 | -1.8 | 10.4 | 0.3 | 8.4 | 3.0 | 3.4
Nc1ccc2nc3c(=O)n(C4CCCCC4)c(=O)[nH]c3nc2c1 | 26.7* | -102.2 | -0.5 | 8.0 | -149.2 | -51.6 | -5.9 | 7.0
CC(=O)Nc1ccc(NC(=O)CCCCCN2C(=O)c3ccccc3C2=O)cc1 | 13.9* | -5.5 | 6.2 | 2.5 | 1.7 | 11.7 | -4.6 | -5.2
CO[C@H]([C@H](C)/C=C/N(C)C=O)[C@@H](C)C(=O)CC[C@H](C)[C@H](O)[C@H](C)[C@H]1OC(=O)/C=C/C(C)=C/C[C@H](O)C[C@@H]2C=CC[C@@H](C[C@H](OC)[C@@H](CO)[C@@H](OC)C[C@@H](OC)[C@@H]1C)O2 | -3.2 | . | . | -2.8 | . | . | . | .
COc1ccc(C2(c3ccc(OC)cc3)NC(=O)N(CC(=O)NC3CCCC3)C2=O)cc1 | 2.2 | 4.8 | 21.8 | 4.4 | -1.4 | 5.4 | . | .
COc1ccc(NC(=O)COC(=O)CC2Sc3ccccc3NC2=O)cc1 (centres undefined) | 14.8* | 0.8 | . | 1.8 | -1.3 | -7.6 | 3.5 | 4.3
O=C(CSc1nnc(-c2ccccc2)n1-c1ccc(Cl)cc1)c1ccccc1Br | 0.3 | . | . | 1.1 | . | . | . | .
C#CCn1cc(/C=N/NC(=O)COc2cccc3cccnc23)c2ccccc21 | 14.2* | -0.9 | 1.3 | 1.3 | -4.4 | -9.0 | -4.5 | -19.7
COc1ccccc1N(C)S(=O)(=O)c1ccc(C(=O)OCC(=O)NCC(F)(F)F)cc1 | 14.0* | -2.2 | -6.0 | -4.0 | -1.6 | 5.3 | -2.5 | -8.7
O=C(NC1CCCCN(Cc2cccc(Cl)c2)C1=O)c1cccs1 (centres undefined) | -3.1 | . | . | -2.6 | . | . | . | .
COC(=O)c1cc2occc2n1CC(=O)Nc1ccc(C)cc1C | 14.1* | -1.0 | -9.3 | 0.5 | -3.2 | 0.0 | 5.0 | 1.2
c1coc(-c2nnc(SCc3cn4ccccc4n3)o2)c1 | 13.9* | 0.4 | 6.4 | 0.5 | -2.9 | -7.4 | -0.7 | 0.0
CCCC[C@H]1C2CC(OC(=O)Nc3ccccc3C)C(C2)[C@H]2CCCCN21 (some centres undefined) | 3.6 | . | . | 1.9 | . | . | . | .
O=c1[nH]c2cc(Cl)c(Cl)cc2o1 | -2.4 | 3.9 | . | -3.2 | -0.5 | 10.0 | . | .
C[C@H]1[C@H](NC(=O)c2ccc(C(C)(C)C)cc2)CC[C@@]23CCCN2C(=O)CCC[C@@H]13 | -1.0 | . | . | -0.5 | . | . | . | .
CCCCn1c(=O)[nH]c2nc3cc(N)ccc3nc2c1=O | 25.1* | -89.7 | . | 8.4 | -168.3 | -54.0 | -11.8 | 0.2
Cc1cc(C)nc(NC(=O)c2cccs2)n1 | -5.6 | -0.8 | 13.1 | 6.3 | 2.9 | -0.5 | . | .
C=C(C)C1CC=C(C)/C(=N/NC(=O)c2ccc(NC(=O)CCC)cc2)C1 (centres undefined) | 14.3* | -0.6 | -13.9 | 6.1 | 1.4 | -14.4 | 7.8 | 2.9
O=C1C=C(NNC(=O)c2cccnc2)CC(c2ccco2)C1 (centres undefined) | 16.1* | -1.8 | 10.3 | -8.0 | -6.6 | 0.7 | -1.2 | -13.7
CSc1ccccc1NC(=O)COC(=O)c1cnc(C)cn1 | 14.2* | -0.4 | . | -2.4 | 1.4 | 7.2 | -1.4 | -6.4
O=C(OCc1cn([C@H]2CN(C(=O)C3CCCCC3)[C@@H](c3ccccc3)C[C@@H]2O)nn1)c1ccccc1 | 14.9* | -2.0 | . | 7.1 | -3.1 | 25.1 | 3.2 | 6.0
O=C(c1cc2ccccc2o1)N1CCCCCC1 | 3.6 | -0.7 | -4.6 | -0.7 | 1.4 | 1.8 | . | .
CN(C)c1ccc(/C=N/NC(=O)c2ccc(CN3CCOCC3)cc2)cc1Br | 14.2* | . | 10.2 | -2.7 | 3.4 | -10.8 | 0.4 | 0.9
SMILES | DDE Tn7 FP inh | DAGLB inhibitor | PolyA inh | Tn6 DDE FP | MT1-MMP act inh | SKN-1 inh | Tn7 DDE conf | Tn7 DDE ctr
Cc1ccc(-c2cc(-c3cccc(F)c3)n[nH]2)c(O)c1 | -8.3 | -5.3 | -17.7 | -7.6 | 0.2 | 29.2 | . | .
O=C(CCCCCN1C(=O)c2ccccc2C1=O)Nc1ccccc1 | 1.9 | 3.9 | -0.4 | -2.2 | 4.3 | 4.5 | . | .
CC(=N\NC(=O)c1ccc([N+](=O)[O-])cc1)/C(=N/O)C(=O)Nc1ccccc1 | 15.7* | 3.0 | -6.8 | -0.6 | -0.5 | 9.5 | 1.4 | 0.9
Cc1cccn2c(=O)c(C=O)c(N3CC(C)OC(C)C3)nc12 (centres undefined) | -1.4 | -1.8 | 23.9 | 0.1 | -1.3 | 2.6 | . | .
Cc1ccc(C2CC(=O)Nc3cc4c(cc32)OCO4)o1 (centres undefined) | 15.4* | -0.6 | -4.5 | 14.3 | -3.9 | 0.4 | 6.5 | 3.0
CC1(c2ccccc2)CC(=O)N(c2ccc(NC(=O)c3ccccn3)cc2Cl)C1=O (centres undefined) | 2.6 | . | . | 7.4 | . | . | . | .
O=C(/C=C/c1cccs1)c1ccc(NC(=O)c2cccc(Br)c2)cc1 | -1.2 | -4.2 | -12.6 | -3.2 | -3.9 | 21.9 | . | .
C=C1CCC2C(C)(C)CCC[C@]2(C)[C@H]1CC1=C(O)C(=O)C(CO)=CC1=O (some centres undefined) | 5.9 | . | . | -5.0 | . | . | . | .
CC1=CC(c2ccc(Cl)cc2)n2nc(NS(=O)(=O)c3ccc(C)cc3)nc2N1 (centres undefined) | 14.0* | 7.8 | -1.6 | 13.7 | 3.1 | 4.4 | 5.5 | 1.6
CCOC(=O)C1=NOC(C(=O)Nc2nccs2)(C(=O)C2CC2)C1 (centres undefined) | -5.8 | . | . | 6.3 | . | . | . | .
COc1cc(OC)c(CNC2CCCCCC2)cc1Br | 14.8* | -0.5 | -4.8 | -3.5 | 4.5 | -8.3 | 2.0 | 1.4
COCCCN1C(=O)[C@H](CC(=O)NCC23CC4CC(CC(C4)C2)C3)[C@]2(C(=O)OC)CCCCC=C12 | -4.1 | . | . | 10.5 | . | . | . | .
COc1ccc(OC)c(S(=O)(=O)Nc2ccc(OCC(=O)O)cc2)c1 | -7.7 | -0.8 | 0.2 | -3.3 | -1.6 | 0.2 | . | .
C=CCn1c(=O)[nH]c2nc3cc(N=CN(C)C)c(C)cc3nc2c1=O | 23.4* | -28.4 | -14.9 | 4.4 | -92.5 | 43.5 | -7.3 | 4.6
COc1ccc(CC(NC(C)=O)C(=O)NC2CCN(c3c(Cc4ccccc4)c(C)nc4ncnn34)CC2)c(OC)c1 (centres undefined) | 14.1* | -6.3 | -9.4 | -2.6 | -0.4 | -5.3 | 8.6 | 6.0
CNC(=O)Cn1ncc2c(C)n(Cc3ccc(C)cc3)c(C)c2c1=O | 14.1* | 0.6 | 25.9 | -1.3 | 6.0 | 18.4 | -1.5 | 0.2
COc1cc2c(c(OC)c1OC)-c1ccc(NCc3ccccc3)c(=O)cc1C(NC(C)=O)CC2 (centres undefined) | 14.6* | 0.5 | . | -1.4 | 21.0 | 0.9 | -6.7 | -10.6
